From article PMC11621838 (Proceedings of the National Academy of Sciences of the …, 2024)

Assays:
TAS2R5 [1] = target: T1, TAS2R5 (Homo sapiens, UniProt Q9NYW4); assay type: cell-based
T1 sequence (Q9NYW4 1-299): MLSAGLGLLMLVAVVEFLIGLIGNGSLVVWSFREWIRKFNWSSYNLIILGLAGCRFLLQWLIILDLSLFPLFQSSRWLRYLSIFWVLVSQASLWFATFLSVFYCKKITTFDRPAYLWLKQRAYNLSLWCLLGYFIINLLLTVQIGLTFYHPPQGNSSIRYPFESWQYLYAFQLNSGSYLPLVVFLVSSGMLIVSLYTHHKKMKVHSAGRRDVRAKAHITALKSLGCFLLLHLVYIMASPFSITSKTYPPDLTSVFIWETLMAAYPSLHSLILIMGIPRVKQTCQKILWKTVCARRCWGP

TAS2R5 [2] = target: T1, TAS2R5; test: FLOWER microtoroid optical resonator receptor-ligand affinity measurement; assay type: binding
Procedure, shortened: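 Microtoroid coated with DOPC vesicles (0.5 mg/mL, 1.5 h, 3–4 °C). HEK-293-expressed TAS2R5 was extracted with CellLyticM (1:3) and spun 12,500 rcf, 60 min, 4 °C. The supernatant, diluted 1:6 in DPBS pH 7.4, was incubated with the toroid for 1.5 h. Graded agonist concentrations were perfused with 5-min buffer rinses. Peak wavelength shift per concentration was fit to a Hill binding equation (Bmax, nonspecific, background terms) for KD.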

EC50 (TAS2R5 [1]; EC50, D9 cells, Fluo-4, [Ca2+]i, mean ± SE of 7 to 10 experiments): 23.1 ± 3.99 µM | EC50, fold lower than that of T5-14 (TAS2R5 [1]; [Ca2+]i in D9 cells): 3 fold | potency class of the agonist (TAS2R5 [1]; cellular assays): moderate-potency | S.T. (log-transformed signal transduction coefficient) (TAS2R5 [1]; log(EMax/EC50), EC50 in Molar): 6.5 | Kd (TAS2R5 [2]): 13 ± 3.5 µM
SMILES: c1cnc2c(c1)ccc1cccnc12 [T5-1, 1,10-phenanthroline]
